Screens: PubChem, several laboratories
Most compounds without a hit are left out; they make up all but 1.3% or so of the library.
Lipid droplet: inhibitors of hepatocyte lipid droplet formation, primary screen, imaging, high-throughput imaging, BODIPY stain | AML12 mouse hepatocytes, oleate lipid droplets | inhibition, % at 6.5 µM | 240,000 tested, 0.4% active | AID 1656, 2009;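 active = lipid droplet intensity inhibited by at least 50%, with more than 500 cells counted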
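Assay system: AML12 mouse liver cells | Compound dosing: One dose, 6.5 µM compound | Read-out basis: Droplet intensity reduction, % inhibition | Measured by: Fluorescence imaging, 20x objective, two fields per well | Schedule: Overnight treatment with compound plus oleate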
NS3 helicase inh: inhibitors of HCV NS3 helicase, primary screen, biochemical, Cy5 molecular beacon fluorescence; Hepatitis C virus NS3 helicase; NS3 helicase DNA unwinding; inhibition, % at 10.9 µM; 290,000 tested, 0.56% active; AID 1800, 2009;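 active = inhibition above the mean of all tested compounds plus 3 SD, set per campaign, cut at about 35% in these data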
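Assay system: hepatitis C virus NS3 helicase domain fragment enzyme. Also added: annealed dual-labelled DNA beacon duplex, ATP-started. Timing: 1 h reaction at 25 °C, ATP-initiated. Technique: Cy5 fluorescence at 0 and 60 min, beacon hairpin quenching. Evaluation: % inhibition of unwinding. Replication: one well per compound.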
TbMetRS inhib: T. brucei MetRS inhibitors, primary screen, biochemical, luminescence | purified T. brucei MetRS, ATP depletion, Kinase-Glo luminescence | methionyl-tRNA synthetase (Trypanosoma brucei brucei) | inhibition, % at 11.9 µM | 360,000 tested, 0.4% active;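 active = inhibition above a per-plate cutoff of the control wells' mean inhibition plus 3 SD, cut at about 5.5% in these data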
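Assay system: T. brucei methionyl-tRNA synthetase, purified | Medium: HEPES buffer with MgCl2, KCl, DTT, spermine, BSA, pyrophosphatase | Compound: 11.9 µM single point | Incubation: 15 min enzyme-compound preincubation, 2 h reaction, 10 min detection, 25 °C | Measured by: Kinase-Glo luciferase luminescence reporting remaining unconsumed ATP | Measure: % inhibition normalized to control-well medians | Replication: Singlicate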
HCV core dimer: inhibitors of HCV core protein dimerization, primary screen, biochemical, TR-FRET, high-throughput; TR-FRET GST/Flag-core106 dimerization, 1536-well; inhibition, % at 5 µM; 300,000 tested, 0.33% active; AID 1899, 2009;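 active = inhibition above the mean of all tested compounds plus 3 SD, set per screening campaign, cut at about 45% in these data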
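Assay system – GST-tagged and Flag-tagged HCV core protein residues 1-106 · Quantity – core106 proteins, GST 13.5 nM and Flag 17 nM · Benchmarks – unlabelled core106 and no-GST-core106 wells · Read-out basis – percent inhibition of core106 dimerization signal · Detection – time-resolved FRET, ex 340 nm, em 617 and 671 nm · Schedule – 4 h at 22.5 °C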
NS3 hel confirm: HCV NS3 helicase inhibitors, retest, confirmation, biochemical, Cy5 molecular beacon fluorescence, triplicate. shares compounds with NS3 helicase inh. inhibition, % at 10.9 µM. 1,600 tested, 31% active. NS3 helicase DNA unwinding. AID 1943, 2009;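 active = inhibition above the mean of all tested compounds plus 3 SD, cutoff set per campaign, cut at about 36% in these data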
FID counter trip: compounds displacing fluorescent DNA intercalator, artefact control for HCV NS3 helicase inhibitor project, biochemical, FID fluorescence, triplicate; shares compounds with NS3 helicase inh; DNA fluorescent intercalator displacement; inhibition, % at 7.9 µM; 1,600 tested, 4% active; AID 1945, 2009; in the data active = inhibition above about 37%;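 also: higher means more displacement of ethidium bromide from the DNA hairpin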
FID counter DR: compounds displacing fluorescent intercalator from DNA, dose response, counter-screen for HCV NS3 helicase inhibitor project, biochemical, fluorescence; shares compounds with NS3 helicase inh; fluorescent intercalator displacement from DNA; IC50, µM; 120 tested, under 10 active; AID 2172, 2009; call rule not given here
Each line names hits and unclear results; the compound was inactive in the other large screens (follow-up assays come after a bar, where shown).

O=C(NCCCN1CCCC1)c1[nH]c(C(F)(F)F)nc1-c1ccccc1	none (no result: Lipid droplet, NS3 helicase inh, HCV core dimer)
CCc1ccc(OCC(=O)NC(C)C)cc1	none
Cc1c(C#N)c(O)[nH]c(=O)c1N=Nc1ccc(S(N)(=O)=O)cc1	NS3 helicase inh 57 | NS3 hel confirm inactive | FID counter trip inactive
Cc1cc(/C=C2\SC(=S)NC2=O)c(C)n1-c1ccc(O)cc1	NS3 helicase inh 45 | NS3 hel confirm inactive | FID counter trip inactive
CCC(C)(C(=O)NC1CCCCC1)N(Cc1ccco1)C(=O)c1ccc2c(c1)OCO2 (stereo not drawn)	NS3 helicase inh 36 | NS3 hel confirm inactive | FID counter trip inactive
CCCOc1ccc(C(=O)Nc2ccc(N3CCOCC3)cc2N2CCOCC2)cc1OCC	none (no result: Lipid droplet, NS3 helicase inh, HCV core dimer)
Cc1cc(/C=C2\SC(=S)NC2=O)c(C)n1-c1ccccc1	NS3 helicase inh 39 | NS3 hel confirm inactive | FID counter trip inactive
CC1(C)Cc2nc3sc(C(=O)O)c(N)c3cc2CS1	NS3 helicase inh 48 (no result: TbMetRS inhib) | NS3 hel confirm inactive | FID counter trip inactive
CC1CCCC(NC(=O)CSc2nnc(-c3cccnc3)o2)C1C (stereo not drawn)	none (no result: Lipid droplet, NS3 helicase inh, HCV core dimer)
CN(C)S(=O)(=O)c1cccc(NC(=S)N/N=C/c2cc(Br)ccc2O)c1	NS3 helicase inh 46 | NS3 hel confirm 53 | FID counter trip inactive
CCCCOc1ccc(-c2cc(C(F)(F)F)c(C#N)c(SCC(=O)O)n2)cc1	NS3 helicase inh 43 | NS3 hel confirm 81 | FID counter trip inactive | FID counter DR inactive
COCCCn1c(=O)/c(=C\c2ccccc2OC(C)C)s/c1=C(/C#N)C(=O)Nc1ccc(C(=O)O)cc1	NS3 helicase inh 50 | NS3 hel confirm 58 | FID counter trip inactive
CCc1ccc(NC(=O)Nc2cccs2)cc1	NS3 helicase inh 44 (no result: Lipid droplet) | NS3 hel confirm inactive | FID counter trip inactive
CN(C)S(=O)(=O)c1cccc(NC(=S)N/N=C/c2cccc(O)c2)c1	none
Cc1ccc(/C=C/c2ccc3cccc(O)c3n2)s1	NS3 helicase inh 49.5 | NS3 hel confirm inactive | FID counter trip inactive
Cc1ccc(OCC(=O)N/N=C\c2ccc(-c3cccc(C(=O)O)c3)o2)c(C)c1	NS3 helicase inh 43 | NS3 hel confirm 91 | FID counter trip inactive
Cc1cccc(CNC(=O)c2ccc3c(c2)N(C)CCS3)c1	none
CC1=C(C(=O)N(C)C)CC(CC(=O)NC2CCCC2)C(=O)N1Cc1ccc(F)cc1 (stereo not drawn)	none (no result: Lipid droplet, NS3 helicase inh, HCV core dimer)
O=[N+]([O-])c1ccc(/C=C/c2ccc3cccc(O)c3n2)cc1	NS3 helicase inh 50.0 (no result: Lipid droplet) | NS3 hel confirm inactive | FID counter trip inactive
COc1ccc(OCC(=O)Nc2ccc3c(c2)nc(CCn2ccccc2=O)n3C)cc1	NS3 helicase inh 45 | NS3 hel confirm inactive | FID counter trip inactive
O=C1C(=O)N(Cc2cccnc2)C(c2cccc(O)c2)/C1=C(\O)c1ccc2c(c1)OCCO2 (stereo not drawn)	none
CCc1cc2c(=O)n(Cc3ccco3)c(SCC(=O)N3CCCc4ccccc43)nc2s1	NS3 helicase inh 43 (no result: Lipid droplet) | NS3 hel confirm inactive | FID counter trip inactive
COCCNC(=O)c1c[nH]n2c(=O)cc(C3CCN(C(=O)OC(C)(C)C)CC3)nc12	NS3 helicase inh 41 (no result: Lipid droplet) | NS3 hel confirm inactive | FID counter trip inactive
CCOC(=O)C1(Cc2cccc(Cl)c2)CCCN(C(=O)c2ccoc2C)C1 (stereo not drawn)	NS3 helicase inh 44 (no result: HCV core dimer) | NS3 hel confirm inactive | FID counter trip inactive
Cc1cc2nc(-c3ccc(SCC(=O)Nc4ccc(S(=O)(=O)N5CCCC5)cc4)nc3)[nH]c2cc1C	none
CCCC(C)(C)C(=O)N1CCC1(C)C(=O)Nc1ccc2c(c1)OCCO2 (stereo not drawn)	none (no result: Lipid droplet, NS3 helicase inh, HCV core dimer)
O=C(NN=C1CCN(Cc2ccccc2)CC1)c1cc2ccccc2cc1O	NS3 helicase inh 39 (no result: Lipid droplet) | NS3 hel confirm inactive | FID counter trip inactive
O=C(NCCc1ccccc1F)C1C(=O)Nc2ccccc2C(=O)N1C1CCCCC1 (stereo not drawn)	none (no result: Lipid droplet, NS3 helicase inh, HCV core dimer)
CSc1cccc(CN2CCCC(CNC(=O)c3ccc(F)cc3)C2)c1 (stereo not drawn)	none
COc1cc2c(cc1OC)CN(CC(=O)Nc1ccc(C)cc1)CC2	none (no result: Lipid droplet)
COc1ccc(Br)cc1C1CC(=O)N2CN(Cc3ccccc3)CSC2=C1C#N (stereo not drawn)	NS3 helicase inh 51 (no result: Lipid droplet) | NS3 hel confirm 40 | FID counter trip inactive
Cc1ccc(CC(=O)O/N=C(\N)Cc2ccc([N+](=O)[O-])cc2)cc1	NS3 helicase inh 37.7 | NS3 hel confirm inactive | FID counter trip inactive
Cc1ccccc1N=C/C=C1/C=C(c2ccccc2)OC(C)(C)O1	none
CCOc1ccc(N=C2NN=C(c3cc(C)n(CC4CCCO4)c3C)CS2)cc1 (stereo not drawn)	NS3 helicase inh 40.7 | NS3 hel confirm inactive | FID counter trip inactive
CC(=O)Oc1cc2cccc(OC(C)=O)c(=O)c2c(OC(C)=O)c1OC(C)=O	NS3 helicase inh 53.2 | NS3 hel confirm inactive | FID counter trip inactive
COCCn1c(C)cc(C2=NNC(=Nc3ccc(Cl)cc3Cl)SC2)c1C	NS3 helicase inh 36.7 (no result: Lipid droplet) | NS3 hel confirm inactive | FID counter trip inactive
O=C(Nc1ccccc1Cc1ccccc1)c1oc2ccccc2c1COc1ccccc1	none
COc1ccc(-n2ccn(CC(=O)Nc3ccc(OC)cc3OC)c(=O)c2=O)cc1	none
CCOc1cc(/C=C/C(=O)OCC(=O)NCc2ccco2)cc(Cl)c1OC	none (no result: Lipid droplet, NS3 helicase inh)
N#C/C(=C\c1ccccc1[N+](=O)[O-])C(=O)NCc1ccccc1	none
CCC(=O)N1N=C(c2c(-c3ccccc3)c3cc(Cl)ccc3[nH]c2=O)CC1c1ccco1 (stereo not drawn)	none
CCc1sc(C(C2C(=O)CC(C)(C)CC2=O)C2C(=O)CC(C)(C)CC2=O)cc1[N+](=O)[O-]	NS3 helicase inh 59 | NS3 hel confirm 68 | FID counter trip inactive
CC(=O)NCCC(=O)N1CCc2c([nH]c3ccccc23)C1c1cccc(Cl)c1 (stereo not drawn)	none
O=C1OC(c2ccc(Br)cc2)=N/C1=C\c1ccco1	NS3 helicase inh 47 | NS3 hel confirm inactive | FID counter trip inactive
O=[N+]([O-])c1cnc2ccccc2c1	none
COC(=O)C[C@H]1C=C[C@H](NC(=O)C2CCOCC2)[C@@H](CO)O1	none (no result: Lipid droplet, NS3 helicase inh, HCV core dimer)
O=C(Cn1cc(C(=O)COc2ccccc2)c2ccccc21)NCc1ccco1	NS3 helicase inh 44 | NS3 hel confirm inactive | FID counter trip inactive
